Calls of active or inactive are those of the source. The rule behind the calls is not given here.
Tests used:
Homo sapiens = organism: Homo sapiens; assay: Binding affinity to human morselized allograft bone by immunohistochemical analysis
Outline: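 Human cancellous/cortical bone granules (0.5–2.0 mm), EDTA-treated, with covalently coupled VAN and washed until eluent gave no S. aureus disk-diffusion inhibition. PBS-washed ×3, blocked 1 h in 10% FBS/PBS, rabbit anti-VAN IgG (1:500) 12 h at 4°C, Alexa 488 anti-rabbit (1:1,000) 1 h RT, epifluorescence read-out. Uncoupled bone as control.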

Staphylococcus aureus [1] = assay: Antibacterial activity against Staphylococcus aureus Xen36 infected in drug treated human morselized bone allograft assessed as inhibition of biofilm formation after 12 hrs by confocal laser scanning microscopy; format: functional, organism-based
Outline: (§1)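 Allograft morsels challenged with S. aureus (1 ml, 1 × 10^4 CFU/ml) in TSB at 37°C without agitation for 5 or 12 h, washed three times in PBS, stained with Live/Dead BacLight (20 min, RT), imaged by confocal laser scanning microscopy with Z-plane optical sectioning and reconstruction.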

[2] = Cytotoxicity in human FOB on drug treated bone allograft assessed as increase of protein level after 1 day; settings: 24 h
Outline: (§2)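 hFOB cells cultured on sterilized flat cortical allograft in DMEM-F-12 with 10% FBS for 1 or 3 days, lysed with M-PER buffer 30 min with shaking; total protein by Bradford assay as index of adhesion and proliferation; at least three experiments, means ± standard errors.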

[3] = Cytotoxicity in human FOB on drug treated bone allograft assessed as changes on cytoskeletal architecture after 48 hrs by propidium iodide staining
Outline: (§3)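 Cortical allograft pieces (1 × 1 cm; 70% ethanol, PBS and medium rinses, 10 min UV) seeded with 1 ml of 50,000 cells/ml hFOB in DMEM-F-12 with 10% FBS; after 48 h fixed (4% paraformaldehyde), permeabilized (0.1% Triton X-100), stained with Alexa 488-phalloidin and propidium iodide 30 min RT, imaged by confocal microscopy.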

Escherichia coli = assay: Antibacterial activity against Escherichia coli DH5[alpha] infected in drug treated human morselized bone allograft assessed as reduction of bacterial count after up to 12 hrs by colony counting; format: functional, organism-based
Outline: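 Sterilized allograft granules (0.5–2.0 mm, human cancellous/cortical) incubated without agitation at 37°C in TSB with 1 ml of 1 × 10^4 CFU/ml bacteria (overnight TSB culture, 250 rpm, 37°C) for 2, 5, 8 or 12 h; washed three times with PBS, three more times, sonicated 5 min in 0.3% Tween 80/PBS, serially diluted, plated on Petrifilms and colonies counted; S. aureus shown as % of control per time point.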

[4] = Stability of the human bone graft-bound drug in phosphate buffer saline after 7 days by immunofluorescent staining; format: ADME; settings: 168 h
Outline: (§4)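 About 10 mg modified allograft held 7 days at 37°C in 1 ml water, PBS, DMEM-F-12 with 10% FBS, or S. aureus in TSB (bacteria removed by 30 min sonication in 1% SDS), or kept dry in air; then PBS-washed, blocked in 10% FBS/PBS 1 h, rabbit anti-VAN IgG 1:500 at 4°C 12 h, Alexa Fluor 488 anti-rabbit 1:1,000 RT 1 h, viewed by epifluorescence.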

[5] = Stability of the human bone graft-bound drug in air after 7 days by immunofluorescent staining; format: ADME; settings: 168 h; outline: as §4
Staphylococcus aureus [6] = assay: Antibacterial activity against Staphylococcus aureus Xen36 infected in drug treated human morselized bone allograft assessed as inhibition of biofilm formation after 6 hrs by scanning electron microscopy; format: functional, organism-based
Outline: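 Allograft morsels exposed to S. aureus in TSB for 6 h, then examined by scanning electron microscopy at low magnification, ×1,500 and ×4,000 for adherent bacteria and biofilm.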

Staphylococcus aureus [7] = assay: Antibacterial activity against Staphylococcus aureus Xen36 infected in drug treated human morselized bone allograft assessed as reduction of bacterial count after 12 hrs followed by additional 4 hrs in presence of 10 ug/ml of drug by colony counting; format: functional, organism-based
Outline: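 Control or modified allograft incubated with S. aureus (1 ml, 10^4 CFU/ml) in TSB 12 h, either with 10 μg/ml solution VAN added alongside inoculum, or washed, transferred and given 4 h in TSB with 10 μg/ml VAN; after 16 h total, washed, adherent bacteria sonicated off, plated and counted, expressed as % of control per condition.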

[8] = Stability of the human bone graft-bound drug in dulbecco modified eagle medium after 7 days by immunofluorescent staining; format: ADME; settings: 168 h; outline: as §4
[9] = Cytotoxicity in human FOB on drug treated bone allograft assessed as morphological changes after 48 hrs by propidium iodide staining; outline: as §3
[10] = Cytotoxicity in human FOB on drug treated bone allograft assessed as increase of protein level after 3 days; settings: 72 h; outline: as §2
[11] = Stability of the human bone graft-bound drug 7 days after incubation with Staphylococcus aureus in trypticase soy broth by immunofluorescent staining; format: ADME; settings: 168 h; outline: as §4
[12] = Cytotoxicity in human FOB on drug treated bone allograft assessed as release of lactate dehydrogenase after 1 day; settings: 24 h
Outline: (§5)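 hFOB cells grown on flat cortical allograft 1 or 3 days; LDH released into medium measured with Tox-7 kit, given as percentage of released over total cellular LDH, normalized to day 1 controls; at least three experiments, means ± standard errors.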

Staphylococcus aureus [13] = assay: Antibacterial activity against Staphylococcus aureus Xen36 infected in drug treated human morselized bone allograft assessed as inhibition of biofilm formation after 5 hrs by confocal laser scanning microscopy; format: functional, organism-based; outline: as §1
[14] = Stability of the human bone graft-bound drug in water after 7 days by immunofluorescent staining; format: ADME; settings: 168 h; outline: as §4
[15] = Cytotoxicity in human FOB on drug treated bone allograft assessed as release of lactate dehydrogenase after 3 days; settings: 72 h; outline: as §5

CN[C@H](CC(C)C)C(=O)N[C@H]1C(=O)N[C@@H](CC(N)=O)C(=O)N[C@H]2C(=O)N[C@H]3C(=O)N[C@H](C(=O)N[C@H](C(=O)O)c4cc(O)cc(O)c4-c4cc3ccc4O)[C@H](O)c3ccc(c(Cl)c3)Oc3cc2cc(c3O[C@@H]2O[C@H](CO)[C@@H](O)[C@H](O)[C@H]2O[C@H]2C[C@](C)(N)[C@H](O)[C@H](C)O2)Oc2ccc(cc2Cl)[C@H]1O [VANCOMYCIN]
Activity (Homo sapiens): Active
Activity (Staphylococcus aureus [1]): Active
Activity [2]: Toxic
Activity [3]: Non-toxic
Activity (Escherichia coli): inactive
Stability [4]: Stable
Stability [5]: Stable
Activity (Staphylococcus aureus [6]): Active
Activity (Staphylococcus aureus [7]): Active
Stability [8]: Stable
Activity [9]: Non-toxic
Activity [10]: Non-toxic
Stability [11]: Stable
Activity [12]: Non-toxic
Activity (Staphylococcus aureus [13]): Active
Stability [14]: Stable
Activity [15]: Non-toxic

Source: ChEMBL document CHEMBL1687840, “Vancomycin bonded to bone grafts prevents bacterial colonization” (Antimicrob Agents Chemother, 2011)
